Screening data: PubChem, several laboratories
This is a sample that favours compounds with a hit; in the whole collection about 4.2% have one here.
XBP1 UPR activ: adaptive UPR (XBP1) activation. 330,000 tested, 0.33% active. activation, % at 20 µM. CHO-XBP1 luciferase reporter, IRE1-XBP1 UPR activation, luminescence; percent of tunicamycin response, DMSO as zero;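 active means versus positive control, 20 µM dose yields 30% or more activation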
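Test system: CHO-XBP1 luciferase reporter cells | Buffer or medium: Serum-containing F12 medium, 10% FBS | Schedule: 6 h compound exposure at 37 °C, 5% CO2 | Detection: Steady-Glo luciferase glow luminescence, 10 min after reagent addition | Read-out basis: Activation, % of tunicamycin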
Hep lipid drop: modulators of hepatic lipid droplet formation. AID 1656. AML12 mouse hepatocytes, oleate lipid droplets, BODIPY imaging. 240,000 tested, 0.4% active. inhibition, % at 6.5 µM;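 active means lipid droplet intensity inhibited by at least 50%, with more than 500 cells counted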
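Assay system: AML12 hepatocytes (mouse) / Also added: 100 µM oleic acid challenge / Times: overnight treatment with compound plus oleate / Detection: high-content imaging of BODIPY-stained droplets and DAPI nuclei / Evaluation: % inhibition of lipid droplet signal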
ANO1 block: inhibitors of mouse TMEM16A calcium-activated chloride channel. HEK293 TMEM16A/YFP iodide influx fluorescence, ionomycin. 310,000 tested, 1.2% active. AID 588511. normalized B-score (activity score, 25-100; higher = stronger inhibition) at 10 µM. Q8BHY3;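 active means ratio plate-corrected score three or more library SD toward inhibition, starting fluorescence score within five deviations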;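 further: score derived from kinetic fluorescence span divided by baseline fluorescence per well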
Target sequence (Q8BHY3 whole entry, looked up): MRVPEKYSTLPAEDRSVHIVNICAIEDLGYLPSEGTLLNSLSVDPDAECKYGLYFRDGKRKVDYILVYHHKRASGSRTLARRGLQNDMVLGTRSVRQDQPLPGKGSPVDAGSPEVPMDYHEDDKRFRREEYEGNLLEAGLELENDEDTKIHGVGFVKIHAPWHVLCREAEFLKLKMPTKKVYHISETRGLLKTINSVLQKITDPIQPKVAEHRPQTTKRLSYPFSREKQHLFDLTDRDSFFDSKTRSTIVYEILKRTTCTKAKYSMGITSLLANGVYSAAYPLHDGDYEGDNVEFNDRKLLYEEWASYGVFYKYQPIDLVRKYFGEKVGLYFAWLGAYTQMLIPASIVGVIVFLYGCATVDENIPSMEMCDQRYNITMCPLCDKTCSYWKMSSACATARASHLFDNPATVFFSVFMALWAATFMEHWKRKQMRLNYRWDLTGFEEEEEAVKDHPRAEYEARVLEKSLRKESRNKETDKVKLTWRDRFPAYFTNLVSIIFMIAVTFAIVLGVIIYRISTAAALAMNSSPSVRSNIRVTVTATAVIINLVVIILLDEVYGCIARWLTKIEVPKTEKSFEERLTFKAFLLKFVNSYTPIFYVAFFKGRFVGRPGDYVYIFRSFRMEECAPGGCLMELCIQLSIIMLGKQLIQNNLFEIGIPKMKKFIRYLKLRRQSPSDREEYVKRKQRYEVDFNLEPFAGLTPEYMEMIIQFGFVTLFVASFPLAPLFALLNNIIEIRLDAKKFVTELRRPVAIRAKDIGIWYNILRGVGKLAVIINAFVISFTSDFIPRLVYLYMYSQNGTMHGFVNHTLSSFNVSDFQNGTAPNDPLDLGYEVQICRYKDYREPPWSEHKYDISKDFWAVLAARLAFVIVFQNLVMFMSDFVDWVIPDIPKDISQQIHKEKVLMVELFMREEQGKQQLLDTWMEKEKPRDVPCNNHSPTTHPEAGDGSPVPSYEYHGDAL
CHOP UPR activ: activators of apoptotic arm of unfolded protein response (CHOP). AID 449763. activation, % at 10 µM. CHO-CHOP luciferase reporter, UPR activation, luminescence; percent of tunicamycin response over DMSO baseline. 330,000 tested, 0.34% active;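 active means at 10 µM dose, activation of 40% or more, normalized to positive control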
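System: CHO-CHOP luciferase reporter cell line; amount: 500 cells/well; buffer or medium: F12 medium containing 10% fetal bovine serum; incubation: 6 h compound exposure at 37 °C after overnight seeding; measured by: luciferase luminescence after 10 min with Steady-Glo reagent; evaluation: % reporter activation, DMSO baseline versus tunicamycin full activation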
TMEM16A act: activators or potentiators of mouse TMEM16A chloride channel | B-score at 10 µM | HEK293 TMEM16A/YFP-H148Q/I152L, iodide quench fluorescence; stronger effect = lower value | Q8BHY3 | 340,000 tested, 0.3% active | AID 623877;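 active means fluorescence-ratio B-score plate-corrected deviation score at least 3 library SD below zero, with starting fluorescence score within 5 deviations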;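 further: channel opened by trigger with iodide after compound preincubation; score built on the fluorescence ratio of max minus min over baseline; more negative score means more quench and so TMEM16A activation or potentiation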
CHOP inh: inhibitors of CHOP induction in ER stress response | CHO-K1 CHOP-promoter luciferase, tunicamycin-induced, 15-18 h | inhibition, % at 10 µM | 220,000 tested, 3.8% active | AID 2732;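 active means compounds that reduced the stress-induced luciferase reporter signal by more than about 70% of percent inhibition, limit read from the data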
Hep lipid conf: hepatic lipid droplet formation inhibition, confirmed; shares compounds with Hep lipid drop; AML12 mouse hepatocytes, BODIPY lipid droplet imaging; droplets induced with 100 µM oleic acid; inhibition, % at 5.2 µM; 870 tested, 65% active; AID 463183;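 active means inhibition of lipid droplet metric at least 50%, with more than 300 cells in each of four replicates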
AML12 cytotox: AML12 hepatocyte cytotoxicity (counter-screen); z-score at 5 µM; shares compounds with Hep lipid drop; AML12 mouse hepatocytes, DAPI nuclear morphology cytotoxicity imaging; stronger effect = higher value; cells fed 100 µM oleate overnight; 870 tested, 3% active; in the data active means z-score above about 6.3;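 further: compound exposure lasted overnight at 37 °C before fixation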
AML12 tox ATP: confirmation of cytotoxicity in AML12 mouse hepatocytes; shares compounds with Hep lipid drop; AML12 mouse hepatocyte viability, ATP luminescence; cells loaded with 100 µM oleic acid; cytotoxicity, % at 50 µM; 530 tested, under 10 active;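 active means cytotoxicity above 50% in each of four replicates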;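 further: compound exposure lasted overnight at 37 °C before the ATP read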
Hits are given with their value; - = inactive; ? = inconclusive; . = no result shown.

SMILES | XBP1 UPR activ | Hep lipid drop | ANO1 block | CHOP UPR activ | TMEM16A act | CHOP inh | Hep lipid conf | AML12 cytotox | AML12 tox ATP
CCn1c(SCC(=O)N2CCOCC2)nnc1C(C)NC(=O)c1ccccc1 (stereo not given) | - | - | - | - | - | . | . | . | .
CCOc1ccc(CCNC(=O)/C=C/c2ccco2)cc1OCC | - | 81 | - | - | - | . | 105 | - | -
COc1ccc(CNc2ccc(-c3ccccc3OC)nn2)cc1 | - | - | - | - | - | - | . | . | .
CCOc1ccc(CCNC(=O)CCC(=O)N2CCOc3ccccc32)cc1OCC | - | 83 | - | - | - | . | 111 | - | -
CCN(CC)S(=O)(=O)c1cc(NC(=O)C(C)OC(=O)c2[nH]c(C)c(C(C)=O)c2C)ccc1C (stereo not given) | - | 128 | - | - | - | - | - | - | .
Cn1nnnc1SCC(=O)c1ccc2c(c1)OCCO2 | - | - | - | - | - | - | . | . | .
O=C(NC(=S)Nc1ccccc1N1CCCC1)c1cccc(F)c1 | - | - | - | - | - | - | . | . | .
CCOc1ccc(CCNC(=O)CCc2nnc3ccc(N4CCCCC4)nn23)cc1OCC | - | 86 | - | - | - | . | 109 | - | -
CC1=C(C(=O)OCC2CCCO2)C(c2ccc(Cl)c(Cl)c2)NC(=O)N1 (stereo not given) | - | 57 | - | - | - | - | - | - | .
COc1ccc(OC)c(/C=C/C(=O)N(C)CC(=O)Nc2cc(C)ccc2C)c1 | - | 60 | - | - | - | - | 95 | - | -
Cc1ccc(N=Nc2ccc3ccccc3c2O)cc1 | - | 82.1 | - | - | - | . | - | - | .
O=C(O)c1nccnc1C(=O)Nc1ccccc1-c1ccccc1 | - | - | - | - | - | - | . | . | .
CCN(CCCNC(=O)Cn1ncc2c([nH]c3ccc(C)cc32)c1=O)Cc1ccccc1 | - | - | - | - | - | . | . | . | .
O=C(O)CC/C(=N\NC(=O)c1ccccc1Br)c1ccccc1 | - | - | - | - | - | - | . | . | .
COc1ccc(CCNC(=O)c2nnn(-c3ccccc3OC)c2N)cc1OC | - | . | - | - | - | - | . | . | .
Cc1cccc(NC(=O)c2nc[nH]c2C(=O)N[C@@H](CC(C)C)C(=O)OC(C)(C)C)c1 | - | - | - | - | - | - | . | . | .
CCOc1ccc(CCNC(=O)COC(=O)c2cc([N+](=O)[O-])ccc2N2CCOCC2)cc1OCC | - | 68 | - | - | - | . | 103 | - | -
CCOc1ccc(NC(=O)C2CCCN2S(=O)(=O)c2ccc(OCC)cc2)cc1 (stereo not given) | - | - | - | - | - | . | . | . | .
O=C(Cc1ccccc1)NC1CCSc2ccccc21 (stereo not given) | - | - | - | - | - | . | . | . | .
COc1ccc(C[C@H]2CN3C(=NC[C@H]3Cc3ccccc3)N2CCNC(=O)c2ccc(C)c(Br)c2)cc1 | - | 54.2 | - | - | - | - | - | - | .
Cc1ccc(NC(=O)c2nc[nH]c2C(=O)N2CCN(c3ccccc3)CC2)cc1 | - | - | - | - | - | - | . | . | .
CCOc1ccc(CCNC(=O)COC(=O)c2cc(OC)c(OC)c(OC)c2)cc1OCC | - | 75 | - | - | . | - | 109 | - | -
CCOc1ccc(CCNC(=O)COC(=O)c2c(C)nn(-c3ccccc3)c2C)cc1OCC | - | 86 | - | - | - | . | 110 | - | -
CCOc1ccccc1NC(=O)CC1Nc2cc(C)c(C)cc2NC1=O (stereo not given) | - | 59 | - | - | - | - | 67 | - | .
CCCCOc1ccc(C(=O)Nc2cc(C)c(OCC(=O)N3CCOCC3)c(C)c2)cc1 | - | 93 | - | - | - | - | 96 | - | -
SMILES | XBP1 UPR activ | Hep lipid drop | ANO1 block | CHOP UPR activ | TMEM16A act | CHOP inh | Hep lipid conf | AML12 cytotox | AML12 tox ATP
CCOc1ccc(C2=Nc3ccc(Br)cc3C(c3ccc(N4CCOCC4)cc3)=NN2)cc1 | - | 62.4 | - | - | - | - | - | - | .
COc1ccc(NC(=O)c2cc3n(n2)C(C(F)(F)F)CC(c2ccco2)N3)cc1 (stereo not given) | - | . | - | - | - | - | . | . | .
CCOc1ccc(CCNC(=O)CCS(=O)(=O)c2ccc(Br)cc2)cc1OCC | - | 54 | - | - | - | . | 92 | - | -
COc1ccccc1NC(=S)N1CCN(c2cccc(C)c2C)CC1 | - | - | - | - | - | . | . | . | .
COc1ccc(CC(=O)Nn2c(-c3ccccc3)nc3ccccc3c2=O)cc1 | - | 55.9 | - | - | - | - | 90.5 | - | .
CCOc1ccc(CCNC(=O)Cn2nc(C)c3c(C)n(-c4ccccc4)nc3c2=O)cc1OCC | - | 91 | - | - | - | . | 93 | - | -
COc1ccc(CCNc2ccc(N3C(=O)CC(C)C3=O)cc2[N+](=O)[O-])cc1OC (stereo not given) | - | - | - | - | - | - | . | . | .
CCOc1ccc(CCNC(=O)Cn2cccc2C(=O)c2ccccc2C)cc1OCC | - | 101 | - | - | - | 75 | 109 | - | -
CC1(OC(=O)CCc2ccccc2)C(=O)C=C2C=C(c3ccc(C#N)cc3)N(CCc3c[nH]c4ccccc34)C=C2C1=O (stereo not given) | - | 60 | - | - | - | - | - | - | .
Cc1cccc(Nc2ncnc3ccccc23)c1 | - | 65.8 | - | - | - | - | 53.3 | 13.5 | .
O=C(NCC(=O)N1CCN(C/C=C/c2ccccc2)CC1)c1ccc(OC(F)F)cc1 | - | . | . | - | - | . | . | . | .
COc1ccc(NC(=O)CN(C)C2=NS(=O)(=O)c3ccccc32)cc1Cl | - | . | . | - | - | . | . | . | .
COc1ccccc1C(=O)COC(=O)c1cc(=O)[nH]c2ccccc12 | - | . | - | - | - | . | . | . | .
COc1cccc(/C=C/C(=O)NCCc2ccc(OC)c(OC)c2)c1 | - | 54 | - | - | - | - | - | - | .
CCS(=O)(=O)N1CCC(C(=O)Nc2ccccc2OC)CC1 | - | - | - | - | - | . | . | . | .
Cc1cc(NC(=O)c2ccc(Cl)cc2)cc(C)c1OCC(=O)N1CCOCC1 | - | - | - | - | - | . | . | . | .
CCOc1ccc(CCNC(=O)CN2C(=O)NC3(CCCC3)C2=O)cc1OCC | - | 83 | - | - | - | . | 109 | - | -
COc1ccc(N(C(=O)CCl)C(C(=O)NCCc2ccccc2)c2cccs2)cc1Cl (stereo not given) | . | 127.0 | - | . | - | 109.7 | ? | 34.5 | .
Cc1cccc(NC(=O)Cc2coc3ccc4ccccc4c23)n1 | - | 57 | - | - | - | - | 88 | - | -
Cc1cc(NC(=O)CSc2nnc(-c3ccncc3)n2Cc2ccccc2)n(-c2ccccc2)n1 | - | - | - | - | - | - | . | . | .
